Measured values as given in PMC4627693 (Chemistry & biology, 2014).
Where a SMILES comes first, the peptide text is derived from it. The star is where a group is joined. Biotin = O=C1N[C@H]2[C@H](CS[C@H]2CCCCC(=O)*)N1; AEEA = NCCOCCOCC(=O)O

Tests used:
Format in all cases: binding
[1] = molecular target: c-Src-acrylamide (Gallus gallus, UniProt P00523); assay: Thiol reaction with Src-acrylamide, LC-MS; conditions: 4 μM c-Src-acrylamide (crosslinker 2), 25 minutes, room temperature
Procedure, shortened: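 Recombinant c-Src (4 μM final) was pre-labelled with 20 μM crosslinker in PBS pH 8 (0.025% DMSO final) for 15 min without quench. It was then reacted with 2-methylbenzylmercaptan (50 μM-1 mM) or Cys-containing peptide (25-400 μM) to give a dose-response. Products were read by LC-ESI-MS (C4 column, deconvoluted spectra). Data are duplicate points (SEM), from three separate experiments.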

[2] = test system: c-Src-imine (c-Src-1 complex); assay: Thiol reaction with Src-imine
Procedure, shortened: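 c-Src (4 μM) pre-labelled 15 min with dialdehyde crosslinker (20 μM) in 25 mM HEPES pH 6.5, not quenched. Imine adduct then treated with 2-methylbenzylmercaptan (50 μM–1 mM) or Cys peptide (25–400 μM). Products analysed by ESI LC-MS with deconvolution. Duplicate points, representative of three experiments, error shown as SEM.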

[3] = test system: recombinant c-Src; conditions: crosslinker 2 (20 μM), HCT-15 lysate
Procedure, shortened: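 HCT-15 lysate diluted in reaction buffer to 2 mg/mL (500 μL), with MgCl2 and 4 pmol recombinant c-Src added. Crosslinker (20 μM) added for 10 min at room temperature, then biotinylated Cys peptide (5–40 μM final) for 25 min. Urea lysis buffer added, then streptavidin-agarose capture for 1 h at room temperature with shaking. Beads washed in 4M urea and boiled in reducing Laemmli buffer. Anti-Src western blot read by infrared imaging, giving % of a total-c-Src standard. Duplicates; two experiments.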

[4] = test system: c-Src; conditions: peptide 74 μM, 4 μM c-Src, 20 μM crosslinker 2; three hour time course; LC-MS
Procedure, shortened: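 c-Src (4 μM) in PBS pH 8 incubated with acrylate crosslinker (20 μM; DMSO 0.025% final) and biotinylated cysteine-containing quasi-substrate peptide (74 μM) over 3 h. Samples quenched with NaBH4 in cold MeOH and analysed by ESI LC-MS on a C4 column with deconvolution. Crosslinked product expressed as % of total c-Src.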

[5] = test system: c-Src; conditions: no adenine mimetic; 20 μM crosslinker, 4 μM c-Src, 25 mM HEPES pH 6.5; NaBH4 quench; LC-MS

Cc1ccccc1CS [2-methylbenzylmercaptan, reference compound]
crosslinked product formation with Src-acrylamide adduct [1]: much less efficient
product formation with c-Src-1 complex (Src-imine) ([2]; at high concentrations (50 μM-1 mM range), 4 μM c-Src-imine, 25 minutes, room temperature, LC-MS): significant product formation

CC[C@H](C)[C@H](NC(=O)COCCOCCNC(=O)COCCOCCNC(=O)CCCC[C@@H]1SC[C@@H]2NC(=O)N[C@@H]21)C(=O)N[C@@H](CS)C(=O)NCC(=O)N[C@@H](CCC(=O)O)C(=O)N[C@@H](Cc1ccccc1)C(=O)N[C@@H](CCCNC(=N)N)C(=O)N[C@@H](CCCNC(=N)N)C(=O)N[C@@H](CCCNC(=N)N)C(N)=O [Cys-Srctide] ({Biotin-AEEA-AEEA}-ICGEFRRR-NH2; C-terminus assumed)
c-Src captured at lowest peptide concentration ([3]; 5 μM peptide, 25 minutes): roughly 1%
crosslinked product formation with Src-acrylamide adduct [1]: significant crosslinked product
crosslinked product formation over time course (in words) [4]: proceed to completion
overall yield of the reaction with dialdehyde crosslinker 1 ([2]; dialdehyde-based crosslinker (earlier strategy), LC/MS): below the limit of detection
crosslinked product formation with c-Src-1 complex ([2]; peptide concentrations exceeding 200 μM, 4 μM c-Src-imine, room temperature, LC-MS): no product formation was detected

O=Cc1ccsc1C=O [thiophene dialdehyde]
product (adduct) formed with c-Src [5]: almost undetectable

Biotin-ZZRPRTSCF [Cys-Aktide]
c-Src captured at lowest peptide concentration (in words) ([3]; 5 μM peptide, 25 minutes): not captured at a detectable level
percentage of c-Src recovered vs negative control ([3]; 40 μM peptide): significantly above the negative control
yield of c-Src compared with Cys-Srctide ([3]; 25 minutes): less than that of Cys-Srctide
crosslinked product formation over time course (in words) [4]: reacted more slowly than Cys-Srctide, and did not reach completion

Biotin-ZZRRADDCDDDD [Cys-CK2tide]
crosslinked product (percentage of total c-Src) [4]: less than 10%
